Measurements collected from several papers.
Protocols differ between the studies behind these lines.
Observed: metabolic stability
Species: human
Sample: liver microsomes

With `COc1cc2[nH]c(C)c(-c3ccc(N(C)C)cc3)c(=O)c2cc1Cl` the microsomal CLint was 15 µL/min/mg (1 µM).
`O=[N+]([O-])c1ccc(Nc2ccnc3ccc(-c4ccc(S(=O)(=O)N5CCOCC5)cc4)cc23)cn1` has a microsomal CLint of 106 µL/min/mg.
With `COc1cc2[nH]c(C)c(-c3ccc(N(C)C)nc3)c(=O)c2cc1Cl` the microsomal CLint was 20 µL/min/mg (1 µM).
`CN(c1ccc(F)cc1)c1c(-c2cccc(F)n2)nc2ccccn12` has a microsomal CLint of 170 µL/min/mg (3 µM; pH 7.4).
`O=S(=O)(c1ccc(-c2ccc3nccc(Nc4ccccc4)c3c2)cc1)N1CCOCC1` gave a microsomal CLint of 71.3 µL/min/mg.
`c1ccc(-c2nc(N3CCCC3)c3ccccc3n2)nc1` gave a microsomal CLint of 62 µL/min/mg.
`Cn1cnc(-c2nc3ccccn3c2Nc2ccc(F)cc2)c1` gave a microsomal CLint of 17 µL/min/mg (3 µM; pH 7.4).
`NC(=O)c1cccc(-c2nc(N3CCC(c4ccccn4)C3)c3ccccc3n2)c1` (stereo not shown) has a microsomal CLint of 111 µL/min/mg.
`COc1ccn2c(Nc3ccccc3F)c(-c3ccncn3)nc2c1` has a microsomal CLint of 120 µL/min/mg (3 µM; pH 7.4).
`CN1CCN(c2nc(-c3ccccn3)nc3ccccc23)CC1` gave a microsomal CLint of less than 1 µL/min/mg.
`FC(F)(F)c1cccc(Nc2c(-c3ccccn3)nc3ccccn23)c1` has a microsomal CLint of 59 µL/min/mg (3 µM; pH 7.4).
With `c1ccc(-c2nc(NCc3nccs3)c3ccccc3n2)nc1` the microsomal CLint was 36 µL/min/mg.
For `COc1cc2[nH]c(C)c(-c3ccc(F)cc3F)c(=O)c2cc1Cl`, the microsomal CLint was 9 µL/min/mg (1 µM).
